FN deposit inh = inhibitors of fibronectin matrix deposition, primary screen, AH1F cells, Alexa488-fibronectin fluorescence, plate reader | AID 743247, 2014 | inhibition, % at 12.6 µM | 350,000 compounds, 0.086% hits | AH1F fibroblasts, overnight;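 active = mean inhibition across replicates of 30% or more, regardless of how many single replicates reach that level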
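material = AH1F fibroblast monolayer depositing Alexa488-labelled fibronectin into matrix | amount = 10000 AH1F cells/well | buffer or medium = DMEM plus 2% serum, read in PBS | incubation = 1 h cell adhesion before compound, then overnight fibronectin incubation | detection = fluorescence at 485 nm excitation, 525 nm emission | evaluation = percent inhibition as loss of matrix-bound fibronectin fluorescence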
RAD52 anneal inh = RAD52 DNA annealing inhibitors, primary screen, biochemical, FRET, single point, set 2; AID 651710, 2012; DNA repair protein RAD52 homolog (Homo sapiens), P43351; inhibition, % at 18.7 µM; 360,000 compounds, 0.46% hits; recombinant RAD52 DNA annealing, FRET fluorescence;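 active = every replicate showing at least 50% inhibition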
Target sequence (P43351 whole entry, looked up): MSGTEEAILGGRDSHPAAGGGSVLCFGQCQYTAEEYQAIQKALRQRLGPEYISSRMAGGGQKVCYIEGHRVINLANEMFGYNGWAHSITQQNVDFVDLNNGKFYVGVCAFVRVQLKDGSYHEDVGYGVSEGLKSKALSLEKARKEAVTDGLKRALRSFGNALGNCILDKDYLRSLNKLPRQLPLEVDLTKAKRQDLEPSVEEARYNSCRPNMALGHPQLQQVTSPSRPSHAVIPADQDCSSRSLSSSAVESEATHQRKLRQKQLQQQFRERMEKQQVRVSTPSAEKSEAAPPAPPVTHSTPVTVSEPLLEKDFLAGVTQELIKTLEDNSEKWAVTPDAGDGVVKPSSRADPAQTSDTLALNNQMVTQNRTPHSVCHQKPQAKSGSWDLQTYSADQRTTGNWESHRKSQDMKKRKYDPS
RAD54 inh = inhibitors of human RAD54 branch migration, primary screen, biochemical, fluorescence, single point. RAD54 Holliday junction branch migration, FAM/BHQ fluorescence. DNA repair and recombination protein RAD54-like (Homo sapiens), Q92698. inhibition, % at 10.4 µM. 360,000 compounds, 0.14% hits. AID 602329, 2012;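 active = mean normalized replicate activity at least 40 and at least half of replicates scoring 40 or more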;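 also: inhibitors cause a drop in the FAM fluorescence signal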
PAX8 inh HTS = inhibitors of PAX8-driven TPO luciferase reporter, primary screen, RMG-I cells, single concentration. SteadyGlo, 24 h. inhibition, % at 12.6 µM. 360,000 compounds, 1.2% hits;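 active = mean replicate inhibition at least 60% with every replicate also reaching 60%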;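 also: luciferase light reporting Pax8 driven TPO promoter activity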
A number is an active result; ! = not active in a repeat. Rows were chosen to be rich in hits. Some 1.3% of all compounds tested hit in one or more screens of this group.

`COc1ccc(C=C2CS(=O)(=O)CC(=Cc3ccc(OC)cc3)C2=O)cc1` gave FN deposit inh inactive, RAD52 anneal inh inactive, RAD54 inh inactive and PAX8 inh HTS 76.9.
CC1(C)CC2CC(C)(CN2S(=O)(=O)c2ccc(C(=O)Nc3ccc(Cl)c(S(=O)(=O)N4CCOCC4)c3)cc2)C1 (centres undefined) was read as RAD54 inh inactive.
COc1ccc(S(=O)(=O)Nc2ccc3c(c2)C(=O)N([C@H](C)CO)C[C@@H](C)[C@H](CN(C)C(=O)Nc2ccc(C(F)(F)F)cc2)OCCCC[C@H](C)O3)cc1 was read as FN deposit inh inactive, RAD52 anneal inh inactive, RAD54 inh inactive and PAX8 inh HTS 77.
For O=C(C[C@@H]1CC[C@H]2[C@@H](COC[C@@H](O)CN2S(=O)(=O)c2ccccc2)O1)Nc1ccc(-c2ccccc2)cc1 the results were FN deposit inh inactive, RAD52 anneal inh inactive, RAD54 inh inactive and PAX8 inh HTS inactive.
For O=C1NC(Cc2ccc(O)cc2)c2nc3cc(F)ccc3c(=O)n2-c2cc3ccccc3cc21 (centres undefined) the results were FN deposit inh inactive, RAD52 anneal inh inactive, RAD54 inh inactive and PAX8 inh HTS 65.8.
Cc1noc(C)c1NC(=O)N(C)C[C@@H]1OCCCC[C@@H](C)Oc2ccc(NC(=O)c3ccccc3)cc2C(=O)N([C@H](C)CO)C[C@H]1C was read as FN deposit inh inactive, RAD52 anneal inh inactive, RAD54 inh inactive and PAX8 inh HTS inactive.
O=C(CCCN1C(=O)/C(=C/c2cccc(Br)c2)SC1=S)Nc1cccnc1 was read as FN deposit inh inactive, RAD52 anneal inh inactive, RAD54 inh inactive and PAX8 inh HTS 94.
C#CCOCCOCCOCCNc1nc(N2CCN(C(=O)[C@H](CCCN=C(N)N)n3cc(C(N)[C@@H](C)CC)nn3)CC2)nc(N2CCN(C(=O)[C@H](CCC(=O)O)n3cc([C@@H](N)CCCCN)nn3)CC2)n1 (some centres undefined) was read as FN deposit inh inactive, RAD52 anneal inh inactive, RAD54 inh inactive and PAX8 inh HTS inactive.
CCOc1cc(/C=C/c2cccc[n+]2C)ccc1OCC(=O)Nc1ccc(C)cc1 was read as FN deposit inh inactive, RAD52 anneal inh inactive, RAD54 inh inactive and PAX8 inh HTS 74.
For CCOC(=O)N1CCN(Cc2cc(Cl)c3cccnc3c2O)CC1 the results were FN deposit inh inactive, RAD52 anneal inh inactive and PAX8 inh HTS 78.2.
`Cn1c2c(c(=O)n3ncnc13)CCCC2` gave FN deposit inh inactive, RAD52 anneal inh inactive and PAX8 inh HTS inactive.
For CC(C)N=C(NS(=O)(=O)c1ccccc1)C(Cl)(Cl)Cl the results were FN deposit inh inactive, RAD52 anneal inh inactive, RAD54 inh inactive and PAX8 inh HTS 96.4.
`C[C@H](CO)N1C[C@H](C)[C@@H](CN(C)C(=O)c2ccc(F)cc2)Oc2ncc(C#C[C@@H](C)O)cc2C1=O` gave RAD52 anneal inh inactive and RAD54 inh inactive.
`Cc1ccc(-n2c(-c3ccccc3)c[nH]c2=S)cc1` gave FN deposit inh inactive, RAD52 anneal inh inactive and PAX8 inh HTS inactive.
Screening C[C@@H]1CCCCO[C@H](CN(C)Cc2ccc(C(F)(F)F)cc2)[C@H](C)CN([C@H](C)CO)C(=O)c2cc(NS(=O)(=O)c3ccccc3)ccc2O1 returned FN deposit inh inactive, RAD52 anneal inh inactive, RAD54 inh inactive and PAX8 inh HTS 89.
`C/C(=N\NC(=O)c1c[nH]c2ccccc12)c1ccccn1` gave FN deposit inh inactive, RAD52 anneal inh inactive and PAX8 inh HTS inactive.
COC(=O)CN1C(=O)[C@H]2[C@@H](c3ccc(C)o3)N3C(=O)CN(CC4CC4)C(=O)[C@@]3(C)[C@H]2C1=O was read as FN deposit inh inactive, RAD52 anneal inh inactive, RAD54 inh inactive and PAX8 inh HTS inactive.
Screening O=C(Nc1ccccc1)C1CCN(C(=O)c2ccco2)CC1 returned FN deposit inh inactive, RAD52 anneal inh inactive, RAD54 inh inactive and PAX8 inh HTS inactive.
OCC#CCSc1nnc(-c2cccc3ccccc23)o1 was read as FN deposit inh inactive, RAD52 anneal inh inactive, RAD54 inh inactive and PAX8 inh HTS inactive.
Screening COC(=O)[C@@]12C[C@@H](CC(=O)N3CCN(C(=O)c4ccco4)CC3)C(=O)N(Cc3ccco3)C1=CCC(C)(C)C2 returned FN deposit inh inactive, RAD52 anneal inh inactive and PAX8 inh HTS 87.
CCOC(=O)Cn1c(=O)c2c(nc(N3CCCCC3)n2Cc2ccccc2)n(C)c1=O was read as RAD54 inh inactive.
Screening O=C(Nc1cc(=O)[nH]c(=O)[nH]1)c1cc(Cl)ccc1Cl returned FN deposit inh inactive, RAD52 anneal inh inactive, RAD54 inh inactive and PAX8 inh HTS inactive.
`Fc1cccc(-c2ccc(C3[C@@H]4CN(Cc5cccnc5)C[C@H]3N4)cc2)c1` (some centres undefined) gave FN deposit inh inactive, RAD52 anneal inh 55! and PAX8 inh HTS inactive.
Screening C/C(=N\NC(=O)c1ccc(F)cc1)c1ccccn1 returned FN deposit inh inactive, RAD52 anneal inh inactive and PAX8 inh HTS 63.
For CC1CCCN(C(=O)Cc2cn(Cc3cccc(Cl)c3)c3ccccc23)C1 (centres undefined) the results were FN deposit inh inactive, RAD52 anneal inh inactive and PAX8 inh HTS 64.
`COc1ccc(CN2CC3(C2)CN(C(=O)CN(C)C)[C@@H](CO)c2[nH]c4cc(OC)ccc4c23)cc1` gave RAD52 anneal inh 67.
`Cc1ccc(-n2cc(CNC(C)Cn3cncn3)c(-c3ccc(F)cc3)n2)cc1` (centres undefined) gave FN deposit inh inactive, RAD52 anneal inh inactive and PAX8 inh HTS inactive.
`COc1cccc(NC(=O)N(C)C[C@H]2Oc3ncc(C#Cc4ccncc4)cc3C(=O)N([C@H](C)CO)C[C@@H]2C)c1` gave PAX8 inh HTS inactive.
For CC(C)c1ccc(/C=N/Nc2cc(N3CCOCC3)nc(N3CCOCC3)n2)cc1 the results were FN deposit inh inactive, RAD54 inh inactive and PAX8 inh HTS inactive.
`Oc1c(CN2CCOCC2)cc(COCc2ccccc2)c2cccnc12` gave FN deposit inh inactive, RAD54 inh inactive and PAX8 inh HTS 65.9.
`Nc1c(-c2ccccc2)c(CSc2nc3ccccc3[nH]2)nn1-c1ccc(C(=O)O)cc1` gave RAD52 anneal inh inactive and PAX8 inh HTS inactive.
For COc1ccc(CCNc2cc(N3CCN(C(=O)c4ccccc4F)CC3)ccc2[N+](=O)[O-])cc1OC the results were RAD54 inh inactive.
For C=CCN1C(=O)[C@@]2(O[C@@H](CCO)[C@H]([Si](C)(C)c3ccc(OC)cc3)[C@H]2C)c2ccccc21 the results were RAD52 anneal inh inactive and PAX8 inh HTS 66.
COc1ccc(-n2c(-c3ccc(Cl)cc3)c[n+]3c2CCc2ccccc2-3)cc1 was read as FN deposit inh inactive, RAD52 anneal inh inactive and PAX8 inh HTS 93.6.
Screening CC(NC(=O)Cn1cc(Br)c([N+](=O)[O-])n1)c1ccccc1 (centres undefined) returned FN deposit inh inactive, RAD52 anneal inh inactive, RAD54 inh inactive and PAX8 inh HTS inactive.
For COc1ccc(CN(C)C[C@@H]2Oc3ccc(NC(=O)Nc4ccccc4)cc3C(=O)N([C@@H](C)CO)C[C@H]2C)cc1 the results were RAD52 anneal inh inactive and RAD54 inh 52.7.
